The text below walks through data of ChEMBL document CHEMBL3352004, “(7-Benzyloxy-2,3-dihydro-1H-pyrrolo[1,2-a]indol-1-yl)acetic Acids as S1P1 Functional Antagonists” (ACS Med Chem Lett, 2014).

Data set [1] addresses T1, Sphingosine 1-phosphate receptor 1 (Homo sapiens, UniProt P21453). The data set is described as follows: Agonist activity at human S1P1 receptor assessed as cAMP accumulation by HTRF assay relative to S1P. The format is functional. Background: Changes in cAMP serve as a functional read-out for many G protein-coupled receptors.
In data set [2] the target is T1, Sphingosine 1-phosphate receptor 1. The data set is described as follows: Agonist activity at human S1P1 receptor assessed as cAMP accumulation by HTRF assay. The format is functional. The essentials: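 S1P1 engagement measured as cyclase activity in a homogeneous time-resolved fluorescence (HTRF) assay.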
The target in data set [3] is Sphingosine 1-phosphate receptor 2 (Homo sapiens, UniProt O95136). The experiment in a line: Agonist activity at human S1P2 receptor by beta-arrestin recruitment assay. (Recruitment of arrestin is a read-out of receptor activation apart from second messengers.)
Chain of Sphingosine 1-phosphate receptor 2 (O95136 whole entry): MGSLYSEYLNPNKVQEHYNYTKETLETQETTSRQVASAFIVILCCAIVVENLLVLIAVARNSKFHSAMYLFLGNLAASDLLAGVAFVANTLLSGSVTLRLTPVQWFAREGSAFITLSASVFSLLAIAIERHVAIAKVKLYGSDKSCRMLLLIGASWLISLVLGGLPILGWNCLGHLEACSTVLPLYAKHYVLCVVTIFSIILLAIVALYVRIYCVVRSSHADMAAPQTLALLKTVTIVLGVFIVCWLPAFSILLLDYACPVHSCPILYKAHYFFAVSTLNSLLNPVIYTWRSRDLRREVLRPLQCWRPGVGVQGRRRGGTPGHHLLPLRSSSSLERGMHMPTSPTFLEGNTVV
A short description of data set [4]: Volume of distribution at steady state in Sprague-Dawley rat at 1 mg/kg, iv. The note with it: in vivo, read-out: Vdss. Further details: dose 1 mg/kg, route intravenous. The format is ADME, organism-based.
Data set [5] in a line: Ratio of drug level in brain to plasma in Sprague-Dawley rat. The format is ADME. The note with it: read-out: BPR. The essentials: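 Abbreviated rat CNS distribution: a single 1.0 mg/kg oral dose, with brain and plasma drug levels measured over 6 h. Brain-to-plasma ratio derived from these levels.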
Data set [6] can be described thus: Tmax in Sprague-Dawley rat at 1 mg/kg, po. The format is ADME, organism-based. Also on record: dose 1 mg/kg, route oral. The following applies: in vivo.
The nature of data set [7]: Oral bioavailability in Sprague-Dawley rat at 1 mg/kg. The format is ADME, organism-based. The following applies: in vivo.
The species entered for the next data set is Rattus norvegicus. The data set is described as follows: Reduction in lymphocyte count in Sprague-Dawley rat. The format is functional, organism-based. An outline of the steps: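 A PK/PD model relating plasma drug concentration to circulating lymphocyte counts was used to derive the plasma concentration that reduces lymphocytes by 50% (LL IC50, ng/mL).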

Data set [8] is described as follows: AUC (0 to infinity) in Sprague-Dawley rat at 1 mg/kg, iv or at 1 mg/kg, po. The format is ADME, organism-based. The following applies: plasma.
In data set [9] the target is Sphingosine 1-phosphate receptor 3 (Homo sapiens, UniProt Q99500). The experiment in a line: Agonist activity at human S1P3 receptor by beta-arrestin recruitment assay.
Chain of Sphingosine 1-phosphate receptor 3 (Q99500 whole entry): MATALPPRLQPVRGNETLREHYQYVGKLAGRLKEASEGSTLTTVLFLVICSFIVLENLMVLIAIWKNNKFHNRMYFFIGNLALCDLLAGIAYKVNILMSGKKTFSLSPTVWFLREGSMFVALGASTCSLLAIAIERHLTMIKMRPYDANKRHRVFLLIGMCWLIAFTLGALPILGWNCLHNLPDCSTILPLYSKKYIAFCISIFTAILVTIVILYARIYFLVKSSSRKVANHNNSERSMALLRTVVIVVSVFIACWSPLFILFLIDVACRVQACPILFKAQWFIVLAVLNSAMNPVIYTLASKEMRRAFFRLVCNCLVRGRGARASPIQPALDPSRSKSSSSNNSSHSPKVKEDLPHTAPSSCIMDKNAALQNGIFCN
The target in data set [10] is T2, Sphingosine 1-phosphate receptor 5 (Homo sapiens, UniProt Q9H228). The data set is described as follows: Agonist activity at human S1P5 receptor by beta-arrestin recruitment assay.
T2 sequence (Q9H228 whole entry): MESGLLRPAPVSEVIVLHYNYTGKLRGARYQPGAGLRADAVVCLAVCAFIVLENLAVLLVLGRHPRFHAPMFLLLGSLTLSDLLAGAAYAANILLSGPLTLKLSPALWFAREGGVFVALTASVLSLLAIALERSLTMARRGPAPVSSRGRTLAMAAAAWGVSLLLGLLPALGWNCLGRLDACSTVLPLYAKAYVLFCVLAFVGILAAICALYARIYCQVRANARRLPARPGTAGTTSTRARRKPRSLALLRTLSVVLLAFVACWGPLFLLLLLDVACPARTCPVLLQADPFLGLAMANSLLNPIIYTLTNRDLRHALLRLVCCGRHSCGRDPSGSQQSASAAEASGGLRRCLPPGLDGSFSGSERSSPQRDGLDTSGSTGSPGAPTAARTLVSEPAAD
In data set [11] the target is T3, Sphingosine 1-phosphate receptor 4 (Homo sapiens, UniProt O95977).
T3 sequence (O95977 whole entry): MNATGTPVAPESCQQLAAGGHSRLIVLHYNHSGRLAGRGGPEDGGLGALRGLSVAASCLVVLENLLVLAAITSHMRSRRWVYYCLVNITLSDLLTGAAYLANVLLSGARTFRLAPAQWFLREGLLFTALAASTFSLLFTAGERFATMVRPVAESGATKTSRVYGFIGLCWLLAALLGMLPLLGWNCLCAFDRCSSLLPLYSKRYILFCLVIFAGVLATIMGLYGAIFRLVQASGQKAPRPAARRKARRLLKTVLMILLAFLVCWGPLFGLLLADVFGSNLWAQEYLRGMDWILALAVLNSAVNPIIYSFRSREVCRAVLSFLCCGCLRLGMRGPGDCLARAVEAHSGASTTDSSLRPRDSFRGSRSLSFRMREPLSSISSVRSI
The data set is described as follows: Agonist activity at human S1P4 receptor by beta-arrestin recruitment assay.

Data set [12] can be described thus: Cmax in Sprague-Dawley rat at 1 mg/kg, po. The format is ADME, organism-based. Also on record: dose 1 mg/kg, route oral. The following applies: in vivo.
Data set [13] has as its target T1, Sphingosine 1-phosphate receptor 1. The experiment in a line: Agonist activity at human S1P1 receptor by beta-arrestin recruitment assay.
A short description of data set [14]: Elimination half life in Sprague-Dawley rat at 1 mg/kg, po. The format is ADME, organism-based. Further details: dose 1 mg/kg, route oral. The following applies: in vivo, read-out: beta t1/2 (converted).
Data set [15] in a line: Systemic clearance in Sprague-Dawley rat at 1 mg/kg, iv. The format is ADME, organism-based. Further details: dose 1 mg/kg, route intravenous. The note with it: in vivo.
The target in data set [16] is T1, Sphingosine 1-phosphate receptor 1. The data set is described as follows: Agonist activity at human S1P1 receptor by beta-arrestin recruitment assay relative to S1P.
The target in data set [17] is T4, Sphingosine 1-phosphate receptor 4 (Homo sapiens) (UniProt O95977).
T4 sequence (whole entry): T3 sequence (O95977 whole entry)
The experiment in a line: Agonist activity at human S1P4 receptor by beta-arrestin recruitment assay relative to S1P.

In data set [18] the target is T2, Sphingosine 1-phosphate receptor 5. The experiment in a line: Agonist activity at human S1P5 receptor by beta-arrestin recruitment assay relative to S1P.

pEC50: −log10 of the molar value. Converted amounts (≈) assume the structure as drawn. Some results are limits rather than exact numbers.

T1 sequence (P21453 whole entry): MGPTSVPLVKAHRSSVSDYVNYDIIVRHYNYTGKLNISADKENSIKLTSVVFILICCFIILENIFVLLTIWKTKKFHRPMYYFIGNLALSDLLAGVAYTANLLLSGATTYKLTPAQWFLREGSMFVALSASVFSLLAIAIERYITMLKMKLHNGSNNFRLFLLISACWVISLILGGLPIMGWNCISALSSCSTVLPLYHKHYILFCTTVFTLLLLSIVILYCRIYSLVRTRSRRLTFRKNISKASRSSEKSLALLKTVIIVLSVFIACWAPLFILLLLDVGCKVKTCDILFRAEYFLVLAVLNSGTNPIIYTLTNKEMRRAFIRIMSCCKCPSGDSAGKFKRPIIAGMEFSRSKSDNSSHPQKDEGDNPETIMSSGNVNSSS

As for `N#Cc1cc(COc2ccc3c(c2)cc2n3CCC2CC(=O)O)ccc1C1CCCC1` (racemic), in data set [1], the Emax (in general, the size of the effect at its maximum, as opposed to the concentration needed) came out at 92%. For the same compound, the pEC50 (in general, −log10 of the EC50, conventionally taken in molar units) in data set [2] was 9.31.

With `O=C(O)CC1CCn2c1cc1cc(OCc3ccc(C4CCCC4)c(C(F)(F)F)c3)ccc12` (stereo in doubt; 12a) [listing 1 of 2 here], the pEC50 in [3] was less than 5.00; in [2], 10.39; in [9] it was less than 5.00; in [10] it was 6.97; in data set [11], 6.24; in data set [13] it was 8.60. Further, the Vd in data set [4] was found to be 0.986 L/kg. Further, the Kp in [5] came to 0.53. The Tmax (usually the time at which the peak concentration occurs) in data set [6] came to 2.67 h. Moreover, in data set [7], the bioavailability (commonly the share of a dose that reaches the circulation, judged against a reference dose that is usually intravenous) is 39%. In addition, in the data set filed under Rattus norvegicus, half-maximal inhibition (IC50) was put at 0.0241 µg/mL (≈ 0.0527 µM). The AUC(0-inf) – broadly, total exposure, with the tail of the curve extrapolated – in [8] was 5430 ng·h/mL. For the same compound, the highest level in data set [12] (Cmax) was 526 ng/mL. Also, the half-life in [14] was 9.16 h. In addition, in data set [15], the clearance (commonly the rate of elimination divided by the concentration) is 1.2 mL/min/kg.

As to `CC(C)Oc1ccc(COc2ccc3c(c2)cc2n3CCC2CC(=O)O)cc1C#N` (racemic) [listing 1 of 2 here], the pEC50 in data set [2] is 9.82.

Turning to `O=C(O)CC1CCn2c1cc1cc(OCc3ccc(C4CCCC4)c(C(F)(F)F)c3)ccc12` (racemic) [listing 1 of 2 here], the Emax in data set [1] stood at 108%.

Take `CC(C)Oc1ccc(COc2ccc3c(c2)cc2n3CCC2CC(=O)O)cc1C#N` (stereo in doubt; 19b) [listing 1 of 2 here]: the pEC50 in data set [3] was less than 5.00; in data set [2], 8.82; in [9] it was less than 5.00; in data set [10], 5.01; in data set [11], less than 5.00; in data set [13], 6.80.

On to `O=C(O)CC1CCn2c1cc1cc(OCc3ccc(C4CCCC4)c(C(F)(F)F)c3)ccc12` (stereo in doubt; 12a) [listing 2 of 2 here], for which the Emax in data set [16] came to 105%; in data set [1], 97%; in data set [17], 47%; in data set [18], 83%.

For the compound `CC(C)Oc1ccc(COc2ccc3c(c2)cc2n3CCC2CC(=O)O)cc1C#N` (stereo in doubt; 19b) [listing 2 of 2 here], the Emax in [16] was found to be 122%; in data set [1], 104%; in data set [18], 133%.

With `CC(C)Oc1ccc(COc2ccc3c(c2)cc2n3CCC2CC(=O)O)cc1C(F)(F)F` (racemic) [listing 1 of 2 here], the pEC50 in data set [2] is 9.82.

Regarding `O=C(O)CC1CCn2c1cc1cc(OCc3ccc(C4CCCC4)c(C(F)(F)F)c3)ccc12` (stereo in doubt; 12b) [listing 1 of 2 here], the Emax in data set [16] came out at 100%; in [1], 100%; in data set [17], 49%; in data set [18], 59%.

As to `CC(C)Oc1ccc(COc2ccc3c(c2)cc2n3CCC2CC(=O)O)cc1C#N` (stereo in doubt; 19a) [listing 1 of 2 here], the figures for the Emax in [16], in [1] and in data set [18] were 128%, 98% and 54%, respectively.

As for `COc1ccc(COc2ccc3c(c2)cc2n3CCC2CC(=O)O)cc1C#N` (racemic), in data set [1], the maximum response (Emax) stood at 122%. For the same compound, the negative logarithm of the EC50 (pEC50) in data set [2] is 7.42.

Turning to `CC(C)Oc1ccc(COc2ccc3c(c2)cc2n3CCC2CC(=O)O)cc1C(F)(F)F` (single isomer, unassigned; enantiomer 2) [listing 1 of 2 here], the pEC50 was less than 5.00 in data set [3]; 9.19 in [2]; less than 5.00 in [9]; less than 5.00 in [10]; less than 5.00 in [11]; 7.40 in data set [13].

As to `CC(C)Oc1ccc(COc2ccc3c(c2)cc2n3CCC2CC(=O)O)cc1C#N` (stereo in doubt; 19a) [listing 2 of 2 here], the pEC50 in data set [3] was less than 5.00; in [2], 9.89; in data set [9], less than 5.00; in [10] it was 6.39; in data set [11] it was less than 5.00; in data set [13], 7.96. Further, in data set [4], the Vd stood at 0.732 L/kg. Moreover, in [5], the Kp came out at 0.016. Also, the Tmax in data set [6] stood at 2 h. This compound yielded a bioavailability in data set [7] of 49.8%. In the data set listed under Rattus norvegicus, the IC50 – broadly, the concentration needed to halve the response being measured – amounted to 0.21 µg/mL (≈ 0.519 µM). The AUC(0-inf) in data set [8] worked out at 3990 ng·h/mL. Moreover, the peak level in [12] (Cmax) was 569 ng/mL. Moreover, in [14], the half-life was 3.99 h. In data set [15], the clearance was 2.18 mL/min/kg.

For the compound `CC(C)Oc1ccc(COc2ccc3c(c2)cc2n3CCC2CC(=O)O)cc1C#N` (racemic) [listing 2 of 2 here], the Emax in data set [1] was found to be 105%.

On to `N#Cc1ccc(COc2ccc3c(c2)cc2n3CCC2CC(=O)O)cc1C(F)(F)F` (racemic), for which, in data set [1], the Emax was 104%. Further, the pEC50 in data set [2] is 7.08.

For the compound `CC(C)Oc1ccc(COc2ccc3c(c2)cc2n3CCC2CC(=O)O)cc1C(F)(F)F` (single isomer, unassigned; enantiomer 2) [listing 2 of 2 here], the Emax in [16] worked out at 104%; in data set [1], 116%.

As for `O=C(O)CC1CCn2c1cc1cc(OCc3ccc(C4CCCC4)c(C(F)(F)F)c3)ccc12` (stereo in doubt; 12b) [listing 2 of 2 here], the pEC50 in data set [3] is less than 5.00; in data set [2] it was 9.49; in data set [9], less than 5.00; in data set [10] it was 7.09; in data set [11] it was 6.38; in data set [13], 7.70.

With `CC(C)Oc1ccc(COc2ccc3c(c2)cc2n3CCC2CC(=O)O)cc1C(F)(F)F` (racemic) [listing 2 of 2 here], in data set [1], the Emax amounted to 112%.

On to `O=C(O)CC1CCn2c1cc1cc(OCc3ccc(OCC4CC4)c(C(F)(F)F)c3)ccc12` (racemic), for which, in [1], the Emax amounted to 100%. Further, the negative logarithm of the EC50 (pEC50) in data set [2] is 8.96.

For the compound `CC(C)Oc1ccc(COc2ccc3c(c2)cc2n3CCC2CC(=O)O)cc1C(F)(F)F` (single isomer, unassigned; enantiomer 1) [listing 1 of 2 here], the pEC50 in data set [3] is less than 5.00; in data set [2] it was 10.17; in [9] it was less than 5.00; in data set [10], less than 5.00; in data set [11] it was less than 5.00; in data set [13], 8.07.

As for `O=C(O)CC1CCn2c1cc1cc(OCc3ccc(C4CCCC4)c(C(F)(F)F)c3)ccc12` (racemic) [listing 2 of 2 here], the pEC50 in data set [2] is 10.02.

With `O=C(O)CC1CCn2c1cc1cc(OCc3ccc(OCF)c(C(F)(F)F)c3)ccc12` (racemic), the Emax in data set [1] was 119%. The pEC50 in [2] was 8.17.

As for `O=C(O)CC1CCn2c1cc1cc(OCc3ccc(Cl)c(C(F)(F)F)c3)ccc12` (racemic), the maximal response (Emax) in [1] is 116%. Moreover, the pEC50 in data set [2] was 6.82.

As to `CC(C)Oc1ccc(COc2ccc3c(c2)cc2n3CCC2CC(=O)O)cc1C(F)(F)F` (single isomer, unassigned; enantiomer 1) [listing 2 of 2 here], the Emax came out at 108% in [16] and 107% in data set [1].
